According to ChEMBL document CHEMBL1124704, “Synthesis and immunosuppressive activity of some side-chain variants of mycophenolic acid” (J Med Chem, 1990):
Values joined by “and” are separate entries in the source; they are usually repeats but may differ in a detail not shown here. Equal entries are not always repeated.

Assays:
[1] = In vitro inhibition of human lymphocyte proliferation in response to phytohemagglutininin (PHA) was determined; format: functional
[2] = In vitro inhibition of human lymphocyte proliferation in response to staphylococcus protein A(SPA) was determined; format: functional
[3] = In vitro inhibition of human lymphocyte proliferation in response to pokeweed mitogen(PWM) was determined; format: functional
[4] = biological target: Inosine-5'-monophosphate dehydrogenase 1 (Homo sapiens, UniProt P20839); assay: In vitro inhibition of inosine Inosine-5'-monophosphate dehydrogenase
How it was run: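 IMPD came from a MOLT-4 cell lysate: five freeze-thaw cycles, then the high-speed (ca. 31000g) supernatant was kept. Assay in 50 mM potassium phosphate pH 7.4 with 10 μM [¹⁴C]IMP, 0.3 mM NAD, 0.1 M KCl and 1 mM EDTA, 25 min at 37 °C. Stopped with HClO₄; IMP/XMP quantified by anion-exchange HPLC with radioflow detection. Five concentrations, 0.02–5.0 μg/mL; IC₅₀ determined graphically.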

Mus musculus [5] = assay: In vivo antibody response to sheep red blood cells(SRBC) by plaque-forming cells in the spleen (PFC/spleen) after 50 mg/kg oral administration in mice.; format: functional
Mus musculus [6] = assay: In vivo total no of plaques in spleen was determined after 100 mg/kg oral administration in mice.; format: functional
Mus musculus [7] = assay: In vivo total no of plaques in spleen was determined after 25 mg/kg oral administration in mice.; format: functional
Mus musculus [8] = assay: In vivo antibody response to sheep red blood cells(SRBC) by plaque-forming cells in the spleen (PFC/spleen) after 40 mg/kg oral administration in mice.; format: functional
Mus musculus [9] = assay: The compound was tested in vivo for inhibition of plaques per million after 50 mg/kg oral administration in mice.; format: functional
Mus musculus [10] = assay: In vivo inhibition of plaque-forming cells in the spleen (PFC/spleen) after 100 mg/kg oral administration in mice.; format: functional
Mus musculus [11] = assay: The compound was tested in vivo for inhibition of plaque-forming cells in the spleen (PFC/spleen) after 50 mg/kg oral administration in mice; format: functional
Mus musculus [12] = assay: In vivo antibody response to sheep red blood cells by plaque-forming cells in the spleen (PFC/spleen) after 25 mg/kg oral administration in mice.; format: functional
Mus musculus [13] = assay: In vivo total no of plaques in spleen was determined after 50 mg/kg oral administration in mice.; format: functional
Mus musculus [14] = assay: The compound was tested in vivo for inhibition of plaques per million after 25 mg/kg oral administration in mice.; format: functional
Mus musculus [15] = assay: In vivo antibody response to sheep red blood cells(SRBC) by plaque-forming cells in the spleen (PFC/spleen) after 100 mg/kg oral administration in mice.; format: functional
Mus musculus [16] = assay: In vivo inhibition of plaque-forming cells in the spleen (PFC/spleen) after 40 mg/kg oral administration in mice.; format: functional
Mus musculus [17] = assay: The compound was tested in vivo for inhibition of plaques per million after 40 mg/kg oral administration in mice.; format: functional
Mus musculus [18] = assay: In vivo inhibition of plaque-forming cells in the spleen (PFC/spleen) after 25 mg/kg oral administration in mice.; format: functional
Mus musculus [19] = assay: The compound was tested in vivo for inhibition of plaques per million after 100 mg/kg oral administration in mice.; format: functional
Mus musculus [20] = assay: In vivo antibody response to sheep red blood cells(SRBC) by plaque-forming cells in the spleen (PFC/spleen) after 25 mg/kg oral administration in mice.; format: functional
Mus musculus [21] = assay: In vivo for antibody response to sheep red blood cells(SRBC) by plaque-forming cells in the spleen (PFC/spleen) after 25 mg/kg oral administration in mice.; format: functional
Mus musculus [22] = assay: (§1) In vivo antibody response to sheep red blood cells(SRBC) by plaques per million after 25 mg/kg oral administration in mice.; format: functional
Mus musculus [23] = assay: In vivo inhibition of plaques per million after 25 mg/kg oral administration in mice.; format: functional
Mus musculus [24] = assay: as §1; format: functional; remark: listed apart in the source

Sequence of Inosine-5'-monophosphate dehydrogenase 1 (P20839 whole entry): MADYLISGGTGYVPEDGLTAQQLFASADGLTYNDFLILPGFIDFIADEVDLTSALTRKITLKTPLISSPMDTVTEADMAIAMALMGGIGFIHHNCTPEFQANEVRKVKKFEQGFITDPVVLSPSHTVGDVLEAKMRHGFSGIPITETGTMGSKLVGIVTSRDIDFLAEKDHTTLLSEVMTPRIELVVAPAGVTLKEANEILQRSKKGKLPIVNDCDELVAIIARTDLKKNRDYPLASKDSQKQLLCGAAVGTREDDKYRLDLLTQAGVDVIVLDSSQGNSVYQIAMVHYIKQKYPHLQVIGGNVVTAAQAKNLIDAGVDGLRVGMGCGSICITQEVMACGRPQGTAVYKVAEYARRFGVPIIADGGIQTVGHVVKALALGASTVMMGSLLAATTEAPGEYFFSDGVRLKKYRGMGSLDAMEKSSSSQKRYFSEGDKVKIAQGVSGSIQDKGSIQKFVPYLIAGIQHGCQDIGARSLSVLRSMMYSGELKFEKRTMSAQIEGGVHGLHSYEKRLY

Compound	IC50 [1] [µM]	IC50 [2] [µM]	IC50 [3] [µM]	IC50 [4] [µM]	also measured
COc1c(C)c2c(c(O)c1C/C=C/CCC(=O)O)C(=O)OC2	4.8	4.8	4.8		
COc1c(C)c2c(c(O)c1CSCCC(=O)O)C(=O)OC2	> 10	> 10	> 10	10.9	
COc1c(C)c2c(c(O)c1CC1C(F)(F)C1(C)CCC(=O)O)C(=O)OC2 (stereo unspecified)	3.1	10	2.8	2.6	
COc1c(C)c2c(c(O)c1CSCCCC(=O)O)C(=O)OC2	> 10	> 10	> 10	22.7	
COc1c(C)c2c(c(O)c1CC=C=C(C)CCC(=O)O)C(=O)OC2	0.35	0.15	0.35	1.2	PFC/spleen (Mus musculus [5]): 112416; PPM (Mus musculus [6]): 114; PPM (Mus musculus [7]): 630 and 583; PFC/spleen (Mus musculus [8]): 99333; inhibition in vivo at 50 mg/kg (Mus musculus [9]): -20%; inhibition in vivo at 100 mg/kg (Mus musculus [10]): 80%; inhibition in vivo at 50 mg/kg (Mus musculus [11]): -33%; PFC/spleen (Mus musculus [12]): 96583; PPM (Mus musculus [13]): 657; inhibition in vivo at 25 mg/kg (Mus musculus [14]): 16%; PFC/spleen (Mus musculus [15]): 17000; inhibition in vivo at 40 mg/kg (Mus musculus [16]): 15%; inhibition in vivo at 40 mg/kg (Mus musculus [17]): 22%; inhibition in vivo at 25 mg/kg (Mus musculus [18]; Mus musculus, Spleen, po): 18%; inhibition in vivo at 100 mg/kg (Mus musculus [19]): 79%
COc1c(C)c2c(c(O)c1CC1CC1(C)CCC(=O)O)C(=O)OC2 (stereo unspecified)	3.8	4.3	1.7	1.1	
COc1c(C)c2c(c(O)c1CC#CCCC(=O)O)C(=O)OC2	4.8	7.5	2.4	2.6	
COc1c(C)c2c(c(O)c1CC#CCCCC(=O)O)C(=O)OC2	6	> 10	6	2.5	
COc1c(C)c2c(c(O)c1CCCCCCC(=O)O)C(=O)OC2	> 10	> 10	> 10	1.8	
COc1c(C)c2c(c(O)c1C/C=C/CCCC(=O)O)C(=O)OC2	> 10	> 10	> 10		
COc1c(C)c2c(c(O)c1CCCCCC(=O)O)C(=O)OC2	2.5	1.6	4.3	0.94	
COc1c(C)c2c(c(O)c1CC1C(Br)(Br)C1(C)CCC(=O)O)C(=O)OC2 (stereo unspecified)	4.4	> 10	> 10	3.1	
COc1c(C)c2c(c(O)c1C/C=C(\C)CCC(=O)O)C(=O)OC2 [MYCOPHENOLIC ACID]	0.06	0.06	0.02	0.02	PFC/spleen (Mus musculus [20]): 45333; PFC/spleen (Mus musculus [21]): 36027; PPM (Mus musculus [22]): 264; Inhibition (Mus musculus [23]): 65% and 44%; Inhibition (Mus musculus [18]; 25 mg/kg): 69% and 46%; PPM (Mus musculus [24]): 308 PPM
